Assay outcomes (PubChem BioAssay)
Rows were chosen to be rich in hits. Some 4.6% of all compounds tested hit in one or more screens of this group.
Pemphigus Ab inh = human desmoglein-3 autoantibody binding inhibition; P32926; binding (percent of control), % at 10 µM; DSG3-coupled beads, scFv-anti-DSG3-GFP binding, flow cytometry; stronger effect = lower value; 310,000 compounds, 0.48% hits;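 active means binding more than 3 SD below its plate's average and above zero; inconclusive means below that plate limit but binding exactly zero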;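 further: hits lower antibody fragment binding to DSG3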
ALR H2O2 inh = human ALR oxidase inhibition via reduced H2O2; purified ALR, DTT oxidation, H2O2 HRP-luminol luminescence; inhibition, % (no concentration beside the values); 290,000 compounds, 3.8% hits;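 active means mean replicate inhibition above about 79%, with every replicate also reaching it, limit read from the data; inconclusive means only one of the two criteria met; inactive means mean below limit and not every replicate reaching it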
Target sequence (P55789 whole entry, looked up): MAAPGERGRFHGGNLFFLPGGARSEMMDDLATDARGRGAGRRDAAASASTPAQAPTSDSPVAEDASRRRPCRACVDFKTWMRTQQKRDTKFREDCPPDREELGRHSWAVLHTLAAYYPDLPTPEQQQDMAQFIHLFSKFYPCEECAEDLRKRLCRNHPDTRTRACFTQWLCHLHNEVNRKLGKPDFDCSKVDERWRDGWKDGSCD
NLRP3 yeast inh = inhibitors of NALP3 inflammasome in yeast. Yeast reconstituted NLRP3/ASC/caspase-1, beta-gal luminescence, 24 h. inhibition, % at 10 µM. 330,000 compounds, 0.39% hits;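 active means inhibition of 50% or more; inactive means inhibition below 50%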;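 further: plate controls were induced DMSO wells for no effect and uninduced yeast grown without galactose for full effect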
NALP1 inh = blocks the NALP1 inflammasome reconstituted in yeast; S. cerevisiae NALP1/ASC/caspase-1 growth, X-gal OD620, 72 h; inhibition, % at 10 µM; 280,000 compounds, 0.61% hits; AID 2071; in the data active means inhibition mostly above about 24%, no sharp cut-off; inactive means mostly below about 32%
PolyA inh = blocks polyadenylation in yeast reporter cells | AID 1875 | S. cerevisiae SKY197-pL101 polyadenylation reporter, beta-gal luminescence; efflux-impaired pdr1/pdr3 knockout yeast; score 100 = 6 SD above DMSO | 300,000 compounds, 0.02% hits | activity score, % at 12 µM;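 active means lowest replicate activity score at least 50, where 100 means six control SD above control mean; inconclusive means lowest score under 50 but half or more replicates reach 50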;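 further: yeast exposed to compound for 9 h at 30 °C; higher score means more reporter readthrough which indicates perturbed polyadenylation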
Arrestin-AP2 inh = blocks beta-arrestin peptide binding to AP2 adaptin; 340,000 compounds, 0.31% hits; FITC-arrestin peptide / GST-AP2 beads, flow cytometry; AP2 beta2 appendage carries R879A mutation; inhibition, % at 10 µM;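 active means inhibition above a set limit, near 3 SD of compounds lacking own fluorescence, cut at about 54% in these data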;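 further: plate controls were DMSO wells for no effect and 5 µM unlabelled arrestin peptide for full effect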
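System: GST-AP2 R879A glutathione beads; medium: PBS, Tween 20 0.05%, BSA 0.1%; reagent: fluorescein-tagged arrestin peptide at 50 nM final; schedule: pre-incubation 12 min, peptide binding 1 h, room temperature; detection: flow cytometry, FL1 (488/535 nm); read-out: inhibition as reduced fluorescein signal on beads, percent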
Arr-AP2 CP1 = blocks beta-arrestin peptide binding to human AP2; shares compounds with Arrestin-AP2 inh; AID 504908; inhibition, % at 10 µM; GST-AP2 beads, FITC arrestin peptide binding, flow cytometry; GST-fused beta2-adaptin appendage, R879A mutant; 1,300 compounds, 2% hits;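 active means inhibition above a set limit, roughly 3 SD of non-fluorescent compound noise, cut at about 38% in these data; inactive means inhibition at or below that limit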;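 further: loss of bead fluorescence from 50 nM FITC arrestin peptide bound to appendage; 0% = negative control wells and 100% = excess unlabelled arrestin peptide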
GST-FITC bead = disrupts GST binding to glutathione beads, arrestin-AP2 artifact | shares compounds with Arrestin-AP2 inh | 1,300 compounds, 2% hits | AID 588338 | inhibition, % at 10 µM | GST-fluorescein binding to GSH beads, fluorescence, counter-screen;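 active means inhibition above 50%, about 3 SD of the inhibition seen with non-fluorescent compounds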;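 further: fluorescein maleimide labelled GST captured on 4 micron glutathione beads; higher means more loss of bead fluorescence from quenching or blocked binding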
* marks the source's active call; other numbers are inactive results; ? = inconclusive; / = no result shown.

SMILES	Pemphigus Ab inh	ALR H2O2 inh	NLRP3 yeast inh	NALP1 inh	PolyA inh	Arrestin-AP2 inh	Arr-AP2 CP1	GST-FITC bead
CCn1c(=O)n(CC(=O)Nc2cccc(OC)c2)c(=O)c2ccccc21	107.7	/	13.2	14.6	6.6	-0.3	-2.5	-5.9
OCc1ccc2c(c1)c(-c1ccc3c(c1)OCCO3)c(-c1ccccc1)n2-c1ccccc1	97.8	-4.9	6.7	/	/	-3.7	/	/
CC(C)(C)NC(=O)/C(=C/c1ccco1)c1ccccc1	107.3	89.7*	36.2	5.4	8.0	87.9*	8.8	-1.8
CN(C)c1ccc(CN2CCCCCC2)cc1	104.2	23.4	14.4	14.2	4.7	-5.6	/	/
COc1ccccc1NS(=O)(=O)c1cccc(NC(=O)C2CC(=O)N(Cc3ccccc3)C2)c1 (stereo unspecified)	107.2	-14.7	-5.0	-8.0	4.2	60.2*	-2.6	-12.0
O=Nc1c(O)[nH]c2ccc(F)cc12	78.8	-3.4	8.9	2.9	11.0	-5.0	/	/
O=C(Nc1ccccc1)C(=O)Nc1ccc2c(c1)N(C(=O)C1CC1)CCC2	106.3	/	8.4	/	9.6	-0.5	/	/
COc1ccc(/C=N/NC(=O)c2cc(C)oc2C)cc1OC	112.5	-10.3	15.0	6.3	-11.6	-9.6	/	/
CC1CCCN(C(=O)COc2ccc3c(c2)OCO3)C1 (stereo unspecified)	101.9	-12.2	19.4	18.0	5.9	1.1	/	/
CCOC(=O)c1sc2nc3c(SCCC#N)cc(C(=O)c4cc(F)ccc4O)cn3c(=O)c2c1C	101.7	-1.7	7.2	35.1	6.9	14.1	/	/
O=C(O)CCCNC(=O)OCc1ccccc1	/	-13.3	10.6	0.2	4.7	4.9	/	/
Cc1ccc2[nH]c(=O)c(CN(CCCN3CCOCC3)C(=O)NC3CCCCC3)cc2c1	93.5*	6.7	9.1	12.8	1.6	-18.6	-9.2	-6.4
COc1ccc(C2=CCCCCC2)cc1OC	106.6	/	/	/	/	/	/	/
O=C1COc2ccc(C(=O)COC(=O)CNC(=O)c3ccccc3)cc2N1	99.9	-2.8	12.4	-7.0	12.6	1.7	/	/
CC(C)c1nnc(NC(=O)Cc2ccccc2[N+](=O)[O-])s1	99.7	25.3	8.8	20.5	5.5	58.1*	-6.3	3.7
O=S(=O)(Nc1ccccc1Br)c1cccc2cccnc12	100.2	/	/	/	/	/	/	/
Nc1ccc(Nc2ccccc2)c(Cl)c1	99.5	99.6*	12.9	15.3	-21.2	70.5*	0.8	7.8
CCOC(=O)N1CCN(S(=O)(=O)c2ccc(Cl)cc2)CC1	99.2	-6.0	34.5	2.5	14.3	65.6*	-5.2	-5.6
Cc1csc(NC(=O)c2ccc(Cn3nc(C)c(Br)c3C)o2)n1	107.5	5.4	6.1	3.1	5.0	57.8*	-15.1	3.3
CCOc1ccc2nc(NCCCNC(=O)c3cc(OC)c(OC)c(OC)c3)c(C#N)cc2c1	92.6	/	11.5	/	-16.1	-4.3	/	/
Cc1c(Cl)cccc1NC(=O)Nc1ccc(C(N)=O)cc1	82.0	2.7	8.8	14.2	12.7	104.5*	-0.1	4.8
COc1cc(OC)cc(C(=O)N[C@H](C(=O)Nc2nc(-c3cc(OC)ccc3OC)cs2)C(C)C)c1	/	-13.3	0.1	-2.1	-14.8	58.3*	-15.2	15.4
COc1ccc(NC(=O)c2ccco2)cc1NC(=O)c1ccccc1[N+](=O)[O-]	?	1.9	-0.2	21.5	14.1	55.4*	2.9	3.3
Cc1ccc([N+](=O)[O-])cc1Nc1nc(N2CCCC2)nc(N2CCCC2)n1	106.0	/	11.4	25.7	11.5	-15.2	/	/
Cc1nn(-c2ccc(F)cc2)c(Cl)c1/C=C/C(=O)OCC(=O)Nc1c(F)c(F)c(F)c(F)c1F	83.8	-4.0	1.3	42.7	2.1	104.1*	-3.6	-1.9
